# Key:
# Assay type in all cases: functional
# CCRF-CEM [1] = assay: Concentration that reduced by 50% the HIV induced CPE (cytopathic effect) on day 19.; conditions: Homo sapiens, 456 h, read-out: ED50 (the source's name)
# Method in brief: (§1)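 CEM-C113 cells (1×10^5 cells/mL) were infected with HIV-1 LAV-Bru or mock-infected, with compound dilutions in triplicate, for at least 7 days. Medium with or without drug was renewed every 3–4 days for longer runs. MTT absorbance was read at 540 nm. CD50 = 50% reduction of mock-infected absorbance; ED50 = dose giving 50% protection from CPE. Values are averages of at least two experiments.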
# [2] = molecular target: Human immunodeficiency virus type 1 reverse transcriptase (Human immunodeficiency virus 1) (UniProt Q72547); assay: Compounds were evaluated for anti-RT activity by MTT dose and %protection was reported at 9 days of culture
# Method in brief: (§2)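 HIV-1 was preincubated with compound at 25 µM for 60 min at 37 °C, pelleted, and added to CEM-C113 cells (1×10^5 cells/mL) for 60 min at 37 °C. Medium was then replaced without compound. At days 7 and 9, viability was read by MTT assay on 100 µL of cell suspension.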
# [3] = molecular target: Human immunodeficiency virus type 1 reverse transcriptase (Human immunodeficiency virus 1) (UniProt Q72547); assay: Compound ability to inhibit the production of HIV reverse transcriptase (RT) in preinfected PBL (peripheral blood lymphocytes) at 14 days at a concentration 5 uM
# Method in brief: (§3)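 PBL were infected with HIV-1 for 1 h at 37 °C, washed twice, and resuspended in complete medium with 10% interleukin-2 and anti-human α-interferon (1000 units/mL). Cells were plated at 1×10^6 cells/well with or without compound. At each time point, 50 µL supernatant was taken for RT assay ([³H]dTTP incorporation, cpm).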
# [4] = molecular target: Human immunodeficiency virus type 1 reverse transcriptase (Human immunodeficiency virus 1) (UniProt Q72547); assay: Compound ability to inhibit the production of HIV reverse transcriptase (RT) in preinfected PBL (peripheral blood lymphocytes) at 10 days at a concentration 1 uM; method in brief: as §3
# [5] = molecular target: Human immunodeficiency virus type 1 reverse transcriptase (Human immunodeficiency virus 1) (UniProt Q72547); assay: Compound ability to inhibit the production of HIV reverse transcriptase (RT) in culture supernatant of monocytic U937 on at 11 days at a concentration 1 uM
# Method in brief: (§4)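 HIV-1-infected monocytic U937 cultures were kept up to 14 days with compound. Supernatant RT activity was measured as for CEM-C113, as [³H] cpm/50 µL. % inhibition = 100 − 100 × (cpm of treated samples / cpm of control virus).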
# [6] = molecular target: Human immunodeficiency virus type 1 reverse transcriptase (Human immunodeficiency virus 1) (UniProt Q72547); assay: Compounds were evaluated for anti-RT activity by MTT dose and % cell / viability was reported at 13 days of culture
# [7] = molecular target: Human immunodeficiency virus type 1 reverse transcriptase (Human immunodeficiency virus 1) (UniProt Q72547); assay: Compound ability to inhibit the production of HIV reverse transcriptase (RT) in preinfected PBL (peripheral blood lymphocytes) at 21 days at a concentration 5 uM; method in brief: as §3
# [8] = molecular target: Human immunodeficiency virus type 1 reverse transcriptase (Human immunodeficiency virus 1) (UniProt Q72547); assay: Compounds were evaluated for anti-RT activity at 0 days of culture
# Method in brief: (§5)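 HIV-1 (12 500 CCID50) was preincubated with compound at 25 µM final for 60 min at 37 °C, pelleted by ultracentrifugation and resuspended. RT was measured at once with poly(rA)-oligo(dT) and ³H-dTTP (1 h, 37 °C, cpm). Treated virus was then put on CEM-C113 cells for 60 min and replaced with compound-free medium. Supernatant RT was read at days 7 and 9.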
# [9] = molecular target: Human immunodeficiency virus type 1 reverse transcriptase (Human immunodeficiency virus 1) (UniProt Q72547); assay: Compound ability to inhibit the production of HIV reverse transcriptase (RT) in preinfected PBL (peripheral blood lymphocytes) at 7 days at a concentration 5 uM; method in brief: as §3
# [10] = molecular target: Human immunodeficiency virus type 1 reverse transcriptase (Human immunodeficiency virus 1) (UniProt Q72547); assay: Percent inhibition measured as the production of HIV reverse transcriptase (RT) in culture supernatant of monocytic U937 on at 11 days at a concentration 1 uM
# Method in brief: (§6)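 U937 cells in RPMI 1640 with 5% heat-inactivated FCS, penicillin, streptomycin and polybrene (2 μg/mL), 37 °C, 5% CO2. Infected with HIV-1 LAV-Bru; compounds diluted in PBS. 50 μL supernatant aliquots were assayed for RT: 1 h, 37 °C, pH 7.8, Mg2+, poly(rA)-oligo(dT), [3H]dTTP, TCA-pyrophosphate stop, filter counting. % inhibition = 100 − 100 × (treated cpm / virus-control cpm).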
# [11] = molecular target: Human immunodeficiency virus type 1 reverse transcriptase (Human immunodeficiency virus 1) (UniProt Q72547); assay: Compounds were evaluated for anti-RT activity by MTT dose and % cell / viability was reported at 9 days of culture; method in brief: as §2
# [12] = molecular target: Human immunodeficiency virus type 1 reverse transcriptase (Human immunodeficiency virus 1) (UniProt Q72547); assay: Compound ability to inhibit the production of HIV reverse transcriptase (RT) in culture supernatant of CEM-CL13 on at 7 days at a concentration 0.2 uM
# Method in brief: (§7)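 CEM-C113 cells in RPMI 1640 with 5% heat-inactivated FCS and polybrene (2 µg/mL) were plated at 1×10^5 cells/mL with compound in PBS, in triplicate, and infected with HIV-1 LAV-Bru. From day 7, every 3–4 days, fresh medium with or without drug was added and 50 µL supernatant was taken for RT microassay. The RT microassay used poly(rA)-oligo(dT) and (methyl-³H)dTTP for 1 h at 37 °C, with TCA precipitation, read as cpm/50 µL.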
# CCRF-CEM [13] = assay: Concentration required to reduce the viability of uninfected cells (CEM-CL13) by 50% on day 11.; conditions: Homo sapiens, 264 h, read-out: CD50 (the source's name); method in brief: as §1
# [14] = molecular target: Human immunodeficiency virus type 1 reverse transcriptase (Human immunodeficiency virus 1) (UniProt Q72547); assay: Compound ability to inhibit the production of HIV reverse transcriptase (RT) in culture supernatant of monocytic U937 on at 7 days at a concentration 1 uM; method in brief: as §4
# [15] = molecular target: Human immunodeficiency virus type 1 reverse transcriptase (Human immunodeficiency virus 1) (UniProt Q72547); assay: Percent inhibition measured as the production of HIV reverse transcriptase (RT) in culture supernatant of monocytic U937 on at 7 days at a concentration 1 uM; method in brief: as §6
# CCRF-CEM [16] = assay: Concentration that reduced by 50% the HIV induced CPE (cytopathic effect) on day 7.; conditions: Homo sapiens, 168 h, read-out: ED50 (the source's name); method in brief: as §1
# CCRF-CEM [17] = assay: Concentration that reduced by 50% the HIV induced CPE (cytopathic effect) on day 11.; conditions: Homo sapiens, 264 h, read-out: ED50 (the source's name); method in brief: as §1
# [18] = molecular target: Human immunodeficiency virus type 1 reverse transcriptase (Human immunodeficiency virus 1) (UniProt Q72547); assay: Compounds were evaluated for anti-RT activity at 9 days of culture; method in brief: as §5
# CCRF-CEM [19] = assay: Concentration required to reduce the viability of uninfected cells (CEM-CL13) by 50% on day 7.; conditions: Homo sapiens, 168 h, read-out: CD50 (the source's name); method in brief: as §1
# [20] = molecular target: Human immunodeficiency virus type 1 reverse transcriptase (Human immunodeficiency virus 1) (UniProt Q72547); assay: Compound ability to inhibit the production of HIV reverse transcriptase (RT) in culture supernatant of CEM-CL13 on at 22 days at a concentration 0.2 uM; method in brief: as §7
# [21] = molecular target: Human immunodeficiency virus type 1 reverse transcriptase (Human immunodeficiency virus 1) (UniProt Q72547); assay: Compound ability to inhibit the production of HIV reverse transcriptase (RT) in culture supernatant of monocytic U937 on at 14 days at a concentration 1 uM; method in brief: as §4
# [22] = molecular target: Human immunodeficiency virus type 1 reverse transcriptase (Human immunodeficiency virus 1) (UniProt Q72547); assay: Compounds were evaluated for anti-RT activity by MTT dose and %protection was reported at 13 days of culture
# CCRF-CEM [23] = assay: Concentration required to reduce the viability of uninfected cells (CEM-CL13) by 50% on day 19.; conditions: Homo sapiens, 456 h, read-out: CD50 (the source's name); method in brief: as §1
# [24] = molecular target: Human immunodeficiency virus type 1 reverse transcriptase (Human immunodeficiency virus 1) (UniProt Q72547); assay: Compound ability to inhibit the production of HIV reverse transcriptase (RT) in culture supernatant of CEM-CL13 on at 15 days at a concentration 0.2 uM; method in brief: as §7
# [25] = molecular target: Human immunodeficiency virus type 1 reverse transcriptase (Human immunodeficiency virus 1) (UniProt Q72547); assay: Compound ability to inhibit the production of HIV reverse transcriptase (RT) in culture supernatant of CEM-CL13 on at 26 days at a concentration 0.2 uM; method in brief: as §7
# [26] = molecular target: Human immunodeficiency virus type 1 reverse transcriptase (Human immunodeficiency virus 1) (UniProt Q72547); assay: Compounds were evaluated for anti-RT activity by MTT dose and % cell / viability was reported at 7 days of culture; method in brief: as §2
Structure (SMILES),EC50 (CCRF-CEM [1]),Protection [2],Activity (c.p.m. 50ul-1) [4],Activity (c.p.m. 50ul-1) [5],Cell viability [6],Activity (c.p.m. 50ul-1) [8],inhibition [10],Cell viability [11],Activity (c.p.m. 50ul-1) [12],CC50 (CCRF-CEM [13]),Activity (c.p.m. 50ul-1) [14],inhibition [15],EC50 (CCRF-CEM [16]),EC50 (CCRF-CEM [17]),Activity (c.p.m. 50ul-1) [18],CC50 (CCRF-CEM [19]),Activity (c.p.m. 50ul-1) [20],Activity (c.p.m. 50ul-1) [21],Protection [22],CC50 (CCRF-CEM [23]),also measured
CCCCCCCCCCCCCCCCOP(=O)(OC[C@H]1OC(O)[C@H](O)[C@@H](O)[C@@H]1O)OC[C@H]1OC(n2cc(C)c(=O)[nH]c2=O)C[C@@H]1N=[N+]=[N-] (stereo partly specified),1500 nM,52%,26300,68000,39%,16000,53%,62%,4500,3 µM,66000,73%,180 nM,180 nM,13000,11 µM,45000,4000,28%,3.2 µM,Activity (c.p.m. 50ul-1) [3]: 157000; Activity (c.p.m. 50ul-1) [7]: 150000; Activity (c.p.m. 50ul-1) [9]: 8210; Activity (c.p.m. 50ul-1) [24]: 1600; Activity (c.p.m. 50ul-1) [25]: 64000; Cell viability [26]: 85%
Cc1cn([C@H]2C[C@H](N=[N+]=[N-])[C@@H](COP(=O)(O)OC[C@H]3OC(O)[C@@H](O)[C@@H](O)[C@@H]3O)O2)c(=O)[nH]c1=O (stereo partly specified),200 nM,22%,3130,137000,18%,25000,5%,36%,3400,28 µM,425000,0%,130 nM,200 nM,34000,27 µM,27000,22500,3%,24 µM,Activity (c.p.m. 50ul-1) [3]: 4130; Activity (c.p.m. 50ul-1) [7]: 19500; Activity (c.p.m. 50ul-1) [9]: 967; Activity (c.p.m. 50ul-1) [24]: 1700; Activity (c.p.m. 50ul-1) [25]: 85000; Cell viability [26]: 54%
CCCCCCCCCCCCCCCCOP(=O)(OC[C@H]1OC(O)[C@@H](O)[C@@H](O)[C@@H]1O)OC[C@H]1OC(n2cc(C)c(=O)[nH]c2=O)C[C@@H]1N=[N+]=[N-] (stereo partly specified),500 nM,18%,71500,225000,25%,17000,0%,32%,4000,2.6 µM,122000,51%,140 nM,300 nM,10000,2.6 µM,24000,35000,10%,2.5 µM,Activity (c.p.m. 50ul-1) [3]: 58300; Activity (c.p.m. 50ul-1) [7]: 22400; Activity (c.p.m. 50ul-1) [9]: 3140; Activity (c.p.m. 50ul-1) [24]: 1700; Activity (c.p.m. 50ul-1) [25]: 73000; Cell viability [26]: 77%
CCCCCCCCCCCCCCCCOP(=O)(OCCO[C@H]1O[C@H](CO)[C@@H](O)[C@H](O)[C@@H]1O)OCC1OC(n2cc(C)c(=O)[nH]c2=O)CC1N=[N+]=[N-] (stereo partly specified),1700 nM,4%,60200,243000,12%,13000,0%,25%,3900,28 µM,401000,0%,180 nM,1000 nM,44000,20 µM,52000,55000,0%,3.4 µM,Activity (c.p.m. 50ul-1) [24]: 2400; Activity (c.p.m. 50ul-1) [25]: 61000; Cell viability [26]: 41%
